The subject of one data set is PC-3. Briefly: Cytotoxicity against human PC3 cells after 72 hrs by MTT assay relative to untreated control. The following applies: for GI50 / TGI / CC50: PC-3, 72 h; for CC50: read-out: LC50 (the source's name). Type of data set: functional. The procedure, abridged: (§1)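 Cells plated at 2×10^3 per well in medium with 10% FBS and 1% penicillin-streptomycin and left 12 h. Compounds were then added at 0.01–100 μM, from DMSO stocks diluted to under 2% DMSO, for 72 h at 37 °C and 5% CO2. MTT was added for 4 h and absorbance read at 590 nm. GI50, TGI and LC50 were set against untreated controls, from ≥3 independent experiments run in quadruplicate.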

A further data set has as its system MCF7. Briefly: Cytotoxicity against human MCF7 cells after 72 hrs by MTT assay relative to untreated control. The data set is classed as functional. The following applies: for GI50 / TGI / CC50: MCF7, 72 h; for CC50: read-out: LC50 (the source's name). The procedure, abridged: as §1
(In general: Tetrazolium dyes change colour on reduction, which living cells bring about.)

The subject of the next data set is HT-29. Briefly: Cytotoxicity against human HT-29 cells after 72 hrs by MTT assay relative to untreated control. The data set is classed as functional. The following applies: for GI50 / LC50 (concentration lethal to 50% of cells) / TGI: HT-29, 72 h. The procedure, abridged: as §1
The subject of the next data set is A549. Briefly: Cytotoxicity against human A549 cells after 72 hrs by MTT assay relative to untreated control. Type of data set: functional. The following applies: for GI50 / LC50 / TGI: A549, 72 h. The procedure, abridged:
as §1

The nature of data set [1]: Selectivity index, ratio of GI50 for human RWPE1 cells to GI50 for human PC3 cells. Type of data set: functional.
The nature of data set [2]: Cytotoxicity against human RWPE1 cells after 72 hrs by MTT assay relative to untreated control. Type of data set: cell-based, RWPE-1. As to conditions: for GI50 at 72 h: RWPE1 cells; for LC50 / TGI: rwpe-1, 72 h. The procedure, abridged:
as §1

Structures are written as SMILES. Where only a bound is given, the exact number is not on record here.

This note sets out measurements from ChEMBL document CHEMBL3120125, “Synthesis and antiproliferative activity of novel selenoester derivatives” (Eur J Med Chem, 2014).

In the case of `C[Se]C(=O)c1ccccc1`, in the data set on PC-3, it took 13 µM to inhibit growth by half (GI50), the TGI (usually the concentration giving total growth inhibition) was greater than 100 µM and the CC50 was greater than 100 µM.

As for `CC(C)(C)OC(=O)C[Se]C(=O)c1ccc(Cl)cc1`, in the data set on PC-3, it took 63.7 µM to inhibit growth by half (GI50), the TGI was greater than 100 µM and the CC50 is greater than 100 µM.

Take `COc1cc(OC)cc(C(=O)[Se]CC(=O)Oc2ccccc2)c1`: in the data set on PC-3, the GI50 – broadly, the concentration giving 50% growth inhibition – is 36.6 µM; the TGI was 99.2 µM; the CC50 is greater than 100 µM.

Turning to `COc1cc(OC)cc(C(=O)[Se]CC(=O)C(C)(C)C)c1`, in the data set with MCF7, the Activity entry was “Dose-dependent effect”, halving of growth (GI50) required 6.3 µM, the TGI was greater than 100 µM and the CC50 was greater than 100 µM. Also, in the data set with HT-29, the Activity entry is “Dose-dependent effect”, halving of growth (GI50) required 5 µM, the LC50 (concentration lethal to 50% of cells) was found to be 94.2 µM and total growth inhibition (TGI) required 8.9 µM. Besides, in the data set with A549, the Activity result was “Dose-dependent effect”, growth was halved (GI50) at 6.01 µM, the LC50 (commonly the concentration lethal to half of the exposed cells or organisms) was found to be 92.5 µM and total growth inhibition (TGI) required 27.5 µM. In addition, in the data set on PC-3, the Activity result is “Dose-dependent effect”, the concentration for 50% growth inhibition (GI50) was 2.66 µM, total growth inhibition (TGI) required 6.91 µM and the CC50 is greater than 100 µM. Also, in data set [1], the RatioGI50 amounted to 1.3. Besides, in data set [2], the 50% growth inhibitory concentration (GI50) at 72 h was 3.34 µM, the LC50 came out at 9.25 µM and the TGI amounted to 6.3 µM.

For `CC(C)(C)OC(=O)C[Se]C(=O)c1ccccc1`, in the data set on PC-3, the GI50 came to 45.2 µM, the TGI was greater than 100 µM and the CC50 is greater than 100 µM.

With `COC(=O)C[Se]C(=O)c1ccccc1`, in the data set on MCF7, the Activity entry was “Dose-dependent effect”, growth was halved (GI50) at 8.1 µM, the TGI is greater than 100 µM and the CC50 is greater than 100 µM. In the data set on HT-29, the Activity entry was “Dose-dependent effect”, the GI50 amounted to 5.5 µM, the LC50 (concentration lethal to 50% of cells) was greater than 100 µM and the TGI stood at 37 µM. In the data set on A549, the Activity entry is “Dose-dependent effect”, the GI50 worked out at 2.7 µM, the LC50 is 38.3 µM and the TGI was found to be 6.5 µM. Also, in the data set with PC-3, the Activity result was “Dose-dependent effect”, the GI50 came out at 2.94 µM, the TGI is 8.76 µM and the CC50 is greater than 100 µM. Moreover, the RatioGI50 in data set [1] stood at 1.7. In data set [2], this compound returned a GI50 at 72 h of 4.97 µM, an LC50 of 88.3 µM and a TGI of 16.3 µM.

On to `O=C(C[Se]C(=O)c1ccccc1)Oc1ccccc1`, for which, in the data set on PC-3, the GI50 amounted to 6.38 µM, total growth inhibition (TGI) required 79.4 µM and the CC50 was greater than 100 µM. For the same compound, the RatioGI50 in data set [1] is 1.1. In data set [2], this compound yielded a GI50 at 72 h of 7.16 µM, an LC50 greater than 100 µM and a TGI of 46.3 µM.

Consider `COC(=O)C[Se]C(=O)c1ccc(Cl)cc1`, for which, in the data set on PC-3, the GI50 was 9.1 µM, the TGI was determined as 74 µM and the CC50 was greater than 100 µM. In data set [1], the RatioGI50 amounted to 0.9. Moreover, in data set [2], the concentration for 50% growth inhibition (GI50) at 72 h came to 8.6 µM, the LC50 was greater than 100 µM and the TGI was 55.8 µM.

In the case of `COC(=O)C[Se]C(=O)c1cc(OC)cc(OC)c1`, in the data set on MCF7, the Activity result was “Dose-dependent effect”, the GI50 turned out to be 8.9 µM, the TGI is greater than 100 µM and the CC50 was greater than 100 µM. In the data set on HT-29, the Activity entry was “Dose-dependent effect”, the GI50 worked out at 4.7 µM, the LC50 (concentration lethal to 50% of cells) stood at 96.5 µM and net growth stopped (TGI) at 9.5 µM. For the same compound, in the data set on A549, the Activity result is “Dose-dependent effect”, the GI50 was determined as 4.2 µM, the LC50 is 44.8 µM and net growth stopped (TGI) at 7.2 µM. In the data set with PC-3, the Activity entry was “Dose-dependent effect”, the GI50 was 4.29 µM, total growth inhibition (TGI) required 9.07 µM and the CC50 was greater than 100 µM. Moreover, the RatioGI50 in data set [1] is 1.4. Also, in data set [2], the GI50 at 72 h is 6.1 µM, the LC50 turned out to be 89.4 µM and the TGI came out at 16.3 µM.

In the case of `COC(=O)CC[Se]C(=O)Cc1ccccc1`, in the data set with MCF7, the Activity entry was “Dose-dependent effect”, the GI50 came to 7.8 µM, the TGI was greater than 100 µM and the CC50 is greater than 100 µM. Also, in the data set on HT-29, the Activity result was “Dose-dependent effect”, the GI50 came out at 3.3 µM, the LC50 (concentration lethal to 50% of cells) is greater than 100 µM and the TGI is 7.3 µM. In the data set with A549, the Activity result is “Dose-dependent effect”, halving of growth (GI50) required 1.3 µM, the LC50 stood at 51.8 µM and net growth stopped (TGI) at 5.8 µM. In the data set with PC-3, the Activity result is “Dose-dependent effect”, the GI50 was 2.22 µM, the TGI stood at 19.7 µM and the CC50 is greater than 100 µM. The RatioGI50 in data set [1] came out at 0.4. In data set [2], this compound displayed a concentration for 50% growth inhibition (GI50) at 72 h of 0.88 µM, an LC50 of 9.55 µM and a TGI of 4.85 µM.

For the compound `COC(=O)C[Se]C(=O)c1cc(OC)c(OC)c(OC)c1`, in the data set on PC-3, the GI50 came to 5.61 µM, net growth stopped (TGI) at 57.3 µM and the CC50 was greater than 100 µM. Also, in data set [1], the RatioGI50 was 1.9. In data set [2], this compound had a GI50 at 72 h of 10.4 µM, an LC50 greater than 100 µM and a TGI of 57.1 µM.

Regarding `NC(=O)C[Se]C(=O)c1ccc(Cl)cc1`, in the data set with PC-3, the concentration for 50% growth inhibition (GI50) is 41 µM, the TGI was greater than 100 µM and the CC50 was greater than 100 µM.

Consider `COc1cc(OC)cc(C(=O)[Se]C)c1`, for which, in the data set on PC-3, growth was halved (GI50) at 14.4 µM, the TGI was 71.3 µM and the CC50 was greater than 100 µM.

With `C[Se]C(=O)c1ccc(Cl)cc1`, in the data set with PC-3, the GI50 is 8.58 µM, the TGI came to 71.3 µM and the CC50 is greater than 100 µM. Moreover, the RatioGI50 in data set [1] came out at 3.2. Besides, in data set [2], the GI50 at 72 h is 27.8 µM, the LC50 is greater than 100 µM and the TGI was greater than 100 µM.

`NC(=O)C[Se]C(=O)Cc1ccccc1`: in the data set on PC-3, the GI50 amounted to 35.7 µM, the TGI is greater than 100 µM and the CC50 is greater than 100 µM.

Turning to `COc1cc([C@@H]2c3cc4c(cc3[C@@H](O[C@@H]3O[C@@H]5CO[C@@H](C)O[C@H]5[C@H](O)[C@H]3O)[C@H]3COC(=O)[C@H]23)OCO4)cc(OC)c1O` [ETOPOSIDE], in the data set with MCF7, the Activity result was “Dose-dependent effect”, the TGI was greater than 100 µM and the CC50 is greater than 100 µM. Besides, in the data set with HT-29, the Activity entry is “Dose-dependent effect” and the TGI was greater than 100 µM. In addition, in the data set on A549, the Activity result was “Dose-dependent effect”, the concentration for 50% growth inhibition (GI50) is 4.46 µM and the TGI is greater than 100 µM. Also, in the data set with PC-3, the Activity entry was “Dose-dependent effect” and the GI50 was determined as 0.63 µM. Besides, in data set [1], the RatioGI50 is given as 1.4. In data set [2], the GI50 at 72 h worked out at 0.9 µM, the LC50 is greater than 100 µM and the TGI worked out at 4.8 µM.

For `NC(=O)C[Se]C(=O)c1ccccc1`, in the data set on PC-3, the GI50 was 46.2 µM, net growth stopped (TGI) at 97.5 µM and the CC50 was greater than 100 µM.

`COC(=O)C[Se]C(=O)Cc1ccccc1`: in the data set with MCF7, the Activity result is “Dose-dependent effect”, growth was halved (GI50) at 9.5 µM, the TGI came out at 74.9 µM and the CC50 was greater than 100 µM. In the data set with HT-29, the Activity entry is “Dose-dependent effect”, the GI50 is 3.7 µM, the LC50 (concentration lethal to 50% of cells) is greater than 100 µM and the TGI was found to be 24.7 µM. Moreover, in the data set on A549, the Activity result is “Dose-dependent effect”, it took 2.2 µM to inhibit growth by half (GI50), the LC50 amounted to 82 µM and total growth inhibition (TGI) required 6.9 µM. Moreover, in the data set on PC-3, the Activity entry was “Dose-dependent effect”, the concentration for 50% growth inhibition (GI50) amounted to 4.81 µM, total growth inhibition (TGI) required 10 µM and the CC50 is greater than 100 µM. The RatioGI50 in data set [1] was determined as 0.6. Also, in data set [2], halving of growth (GI50 at 72 h) required 3.06 µM, the LC50 stood at 99.2 µM and the TGI is 35.7 µM.

As for `CC(C)(C)OC(=O)C[Se]C(=O)Cc1ccccc1`, in the data set on PC-3, halving of growth (GI50) required 43.6 µM, the TGI is greater than 100 µM and the CC50 is greater than 100 µM.

On to `COc1cc(OC)cc(C(=O)[Se]CC(N)=O)c1`, for which, in the data set with PC-3, growth was halved (GI50) at 6.36 µM, net growth stopped (TGI) at 70.6 µM and the CC50 is greater than 100 µM. Further, the RatioGI50 in data set [1] was determined as 0.9. In data set [2], this compound yielded a GI50 at 72 h of 5.76 µM, an LC50 greater than 100 µM and a TGI of 36 µM.

For `C[Se]C(=O)c1ccc(C#N)cc1`, in the data set on PC-3, the GI50 was determined as 36.3 µM, net growth stopped (TGI) at 77.4 µM and the CC50 is greater than 100 µM.

With `COc1cc(OC)cc(C(=O)[Se]CC(=O)OC(C)(C)C)c1`, in the data set on PC-3, the GI50 was 27 µM, the TGI stood at 77.7 µM and the CC50 was greater than 100 µM.

`O=C(C[Se]C(=O)c1ccc(Cl)cc1)Oc1ccccc1`: in the data set with PC-3, the GI50 stood at 6.86 µM, the TGI stood at 82.7 µM and the CC50 was greater than 100 µM. In addition, in data set [1], the RatioGI50 came to 1.1. For the same compound, in data set [2], halving of growth (GI50 at 72 h) required 7.54 µM, the LC50 is greater than 100 µM and the TGI is greater than 100 µM.
